Converted amounts (≈) assume the structure as drawn.
Legend:
[1] = Selectivity ratio of CC50 for cytotoxicity against African green monkey Vero cells to MIC for antifungal activity against Cryptococcus gattii NR 43214; assay type: toxicity, cell-based
[2] = Selectivity ratio of CC50 for cytotoxicity against human Caco-2 cells to MIC for antifungal activity against Cryptococcus neoformans NR 41298; assay type: toxicity, cell-based
Pichia kudriavzevii = experiment: Antifungal activity against Candida krusei ATCC 34135 assessed as inhibition of fungal growth incubated for 24 hrs by broth microdilution method; assay type: functional
Outline: (§1)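 Broth microdilution per CLSI guidelines against clinical isolates, incubated at 35 °C for 24 h (Candida, Aspergillus) or 48 h (Cryptococcus). MIC was the lowest concentration giving 50% growth inhibition.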

[3] = Plasma concentration in Sprague-Dawley rat at 25 mg/kg, po administered as single dose and measured within few minutes by LC/MS/MS analysis; assay type: ADME, organism-based; details: in vivo
Outline: (§2)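 Male naïve Sprague–Dawley rats (n=3) received a single 25 mg kg−1 oral gavage dose in 5% ethanol/45% PEG 400/50% water. EDTA-K2 blood was sampled over 24 h post-dose. Plasma levels were measured by LC/MS/MS after acetonitrile protein precipitation, and parameters came from two-compartment analysis.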

[4] = Cmax in Sprague-Dawley rat at 25 mg/kg, po administered as single dose by LC/MS/MS analysis; assay type: ADME, organism-based; set-up: dose 25 mg/kg, route po; details: in vivo; outline: as §2
[Candida] auris [5] = Antifungal activity against Candida auris 383 assessed as inhibition of fungal growth incubated for 24 hrs by broth microdilution method; assay type: functional; details: Candidozyma auris
Outline: (§3)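 Clinical isolate; CLSI broth microdilution over a range of concentrations (media listed: RPMI 1640, MOPS, YPD). MIC taken as lowest concentration giving 50% growth inhibition after 24 h at 35 °C.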

Caco-2 = experiment: Cytotoxicity against human Caco-2 cells assessed as inhibition of cell viability at 128 ug/ml incubated for 2 hrs by MTS assay; assay type: toxicity, cell-based; details: caco-2, 2 h, dose 128 µg/ml
Outline: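 Caco-2 cells were grown in DMEM with 10% FBS, 1× nonessential amino acids and penicillin–streptomycin, then treated with 32, 64 and 128 μg mL−1 for 2 h at 37 °C, 5% CO2, in triplicate. MTS was added for 3 h and OD490 read. Viability was expressed as % of DMSO control (mean ± SD).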

[6] = Antifungal activity against Cryptococcus gattii NR 43214 assessed as inhibition of fungal growth incubated for 48 hrs by broth microdilution method; assay type: functional, Cryptococcus gattii VGI; outline: as §1
Cryptococcus neoformans [7] = experiment: Antifungal activity against Cryptococcus neoformans NR 41298 assessed as inhibition of fungal growth incubated for 48 hrs by broth microdilution method; assay type: functional
Outline: (§4)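 Clinical isolate; CLSI broth microdilution over a range of concentrations (media listed: RPMI 1640, MOPS, YPD). MIC read as lowest concentration inhibiting growth by 50% after 48 h incubation at 35 °C.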

[8] = Selectivity ratio of CC50 for cytotoxicity against human Caco-2 cells to MIC for antifungal activity against Cryptococcus gattii NR 43214; assay type: toxicity, cell-based
[9] = Plasma concentration in Sprague-Dawley rat at 25 mg/kg, po administered as single dose and measured for 18 hrs by LC/MS/MS analysis; assay type: ADME, organism-based; outline: as §2
Staphylococcus aureus = experiment: Antibacterial activity against Methicillin-resistant Staphylococcus aureus USA300 assessed as inhibition of bacterial growth; assay type: functional
[10] = Selectivity ratio of CC50 for cytotoxicity against African green monkey Vero cells to MIC for antifungal activity against Cryptococcus gattii NR 43216; assay type: toxicity, cell-based
[11] = Selectivity ratio of CC50 for cytotoxicity against African green monkey Vero cells to MIC for antifungal activity against Cryptococcus gattii NR 43213; assay type: toxicity, cell-based
Nakaseomyces glabratus = experiment: Antifungal activity against Candida glabrata ATCC MYA2950 assessed as inhibition of fungal growth incubated for 24 hrs by broth microdilution method; assay type: functional; outline: as §3
[12] = Selectivity ratio of CC50 for cytotoxicity against human Caco-2 cells to MIC for antifungal activity against Cryptococcus gattii NR 43216; assay type: toxicity, cell-based
Cryptococcus neoformans [13] = experiment: Anti-cryptococcal activity against Cryptococcus neoformans NR 41300 infected in mouse J774 cells assessed as log reduction of intracellular fungal colony forming unit at 4 ug/ml measured after 24 hrs; assay type: functional; details: dose 4 µg/ml
Outline: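 C. neoformans NR-41300 was grown 48 h in YPD, washed, and used to infect J774 macrophages at MOI ~100:1 for 1 h, followed by PBS washes. Compounds at 4 μg mL−1 (triplicate) were applied for 22 h at 37 °C, 5% CO2. Extracellular yeast were killed with amphotericin B 1 μg mL−1 for 1 h. Cells were lysed in 0.1% Triton X-100 and plated on YPD agar for 48 h at 37 °C; readout log10 CFU mL−1.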

[14] = Antifungal activity against Cryptococcus gattii NR 43216 assessed as inhibition of fungal growth incubated for 48 hrs by broth microdilution method; assay type: functional, Cryptococcus gattii VGI; outline: as §1
[15] = Half life in Sprague-Dawley rat at 25 mg/kg, po administered as single dose by LC/MS/MS analysis; assay type: ADME, organism-based; details: in vivo; outline: as §2
[16] = Selectivity ratio of CC50 for cytotoxicity against human Caco-2 cells to MIC for antifungal activity against Cryptococcus neoformans NR 41300; assay type: toxicity, cell-based
[Candida] auris [17] = Antifungal activity against Candida auris 381 assessed as inhibition of fungal growth incubated for 24 hrs by broth microdilution method; assay type: functional; details: Candidozyma auris; outline: as §3
[18] = Selectivity ratio of CC50 for cytotoxicity against African green monkey Vero cells to MIC for antifungal activity against Cryptococcus neoformans NR 48773; assay type: toxicity, cell-based
[19] = Selectivity ratio of CC50 for cytotoxicity against human Caco-2 cells to MIC for antifungal activity against Cryptococcus neoformans NR 48770; assay type: toxicity, cell-based
[20] = Tmax in Sprague-Dawley rat at 25 mg/kg, po administered as single dose by LC/MS/MS analysis; assay type: ADME, organism-based; details: in vivo
Outline: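 Male naïve Sprague–Dawley rats (n = 3) received a single 25 mg kg−1 dose by oral gavage in 5% ethanol/45% PEG 400/50% water. EDTA-K2 blood was sampled over 24 h. Plasma levels were measured by LC/MS/MS after acetonitrile protein precipitation, and parameters came from two-compartment analysis.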

[21] = Antifungal activity against Cryptococcus gattii NR 43209 assessed as inhibition of fungal growth incubated for 48 hrs by broth microdilution method; assay type: functional, Cryptococcus gattii VGI; outline: as §1
Cryptococcus neoformans [22] = experiment: Antifungal activity against Cryptococcus neoformans NR 48770 assessed as inhibition of fungal growth incubated for 48 hrs by broth microdilution method; assay type: functional; outline: as §4
[23] = Selectivity ratio of CC50 for cytotoxicity against human Caco-2 cells to MIC for antifungal activity against Cryptococcus gattii NR 43209; assay type: toxicity, cell-based
[Candida] auris [24] = Antifungal activity against Candida auris 382 assessed as inhibition of fungal growth incubated for 24 hrs by broth microdilution method; assay type: functional; details: Candidozyma auris; outline: as §3
Candida parapsilosis = experiment: Antifungal activity against Candida parapsilosis ATCC 22019 assessed as inhibition of fungal growth incubated for 24 hrs by broth microdilution method; assay type: functional; details: Lodderomyces parapsilosis; outline: as §3
Cryptococcus neoformans [25] = experiment: Antifungal activity against Cryptococcus neoformans NR 48773 assessed as inhibition of fungal growth incubated for 48 hrs by broth microdilution method; assay type: functional; outline: as §4
Aspergillus fumigatus = experiment: Antifungal activity against Aspergillus fumigatus NR 35304 assessed as inhibition of fungal growth incubated for 24 hrs by broth microdilution method; assay type: functional; outline: as §1
[26] = Selectivity ratio of CC50 for cytotoxicity against African green monkey Vero cells to MIC for antifungal activity against Cryptococcus gattii NR 43210; assay type: toxicity, cell-based

## Cc1nc(-c2ccc3ccccc3c2)sc1-c1nnc(N[C@@H]2CCCC[C@H]2N)o1 (relative stereo)
[1]
  selectivity ratio: 64
[2]
  selectivity ratio: 64
Pichia kudriavzevii
  MIC: 1 mg/L (≈ 2.47 µM)
[3]
  Cp: 1 µg/mL
[4]
  Cmax: 9.4 µg/mL
[Candida] auris [5]
  MIC: 1 mg/L (≈ 2.47 µM)
Caco-2
  Activity: Non-Toxic
[6]
  MIC: 1 mg/L (≈ 2.47 µM)
Cryptococcus neoformans [7]
  MIC: 1 mg/L (≈ 2.47 µM)
[8]
  selectivity ratio: 64
[9]
  concentration at 18 h: 1 µg/mL
Staphylococcus aureus
  MIC: 64 mg/L (≈ 158 µM)
[10]
  selectivity ratio: 64
[11]
  selectivity ratio: 64
Nakaseomyces glabratus
  MIC: 1 mg/L (≈ 2.47 µM)
[12]
  selectivity ratio: 64
Cryptococcus neoformans [13]
  Activity: 0.66 log10CFU/ml
[14]
  MIC: 2 mg/L (≈ 4.93 µM)
[15]
  half-life: 3.6 h
[16]
  selectivity ratio: 64
[Candida] auris [17]
  MIC: 2 mg/L (≈ 4.93 µM)
[18]
  selectivity ratio: 64
[19]
  selectivity ratio: 64
[20]
  Tmax: 3 h
[21]
  MIC: 1 mg/L (≈ 2.47 µM)
Cryptococcus neoformans [22]
  MIC: 1 mg/L (≈ 2.47 µM)
[23]
  selectivity ratio: 64
[Candida] auris [24]
  MIC: 2 mg/L (≈ 4.93 µM)
Candida parapsilosis
  MIC: 1 mg/L (≈ 2.47 µM)
Cryptococcus neoformans [25]
  MIC: 2 mg/L (≈ 4.93 µM)
Aspergillus fumigatus
  MIC: 4 mg/L (≈ 9.86 µM)
[26]
  selectivity ratio: 64

## Cc1nc(-c2ccc3ccccc3c2)sc1-c1nnc(N[C@@H]2CCCC[C@@H]2N)o1 (relative stereo)
[1]
  selectivity ratio: 64
[2]
  selectivity ratio: 64
Pichia kudriavzevii
  MIC: 1 mg/L (≈ 2.47 µM)
[Candida] auris [5]
  MIC: 1 mg/L (≈ 2.47 µM)
Caco-2
  Activity: Non-Toxic
[6]
  MIC: 2 mg/L (≈ 4.93 µM)
Cryptococcus neoformans [7]
  MIC: 1 mg/L (≈ 2.47 µM)
[8]
  selectivity ratio: 64
Staphylococcus aureus
  MIC: > 64 mg/L
[10]
  selectivity ratio: 64
[11]
  selectivity ratio: 64
Nakaseomyces glabratus
  MIC: 0.5 mg/L (≈ 1.23 µM)
[12]
  selectivity ratio: 64
Cryptococcus neoformans [13]
  Activity: 1.04 log10CFU/ml
[14]
  MIC: 2 mg/L (≈ 4.93 µM)
[16]
  selectivity ratio: 64
[Candida] auris [17]
  MIC: 2 mg/L (≈ 4.93 µM)
[18]
  selectivity ratio: 64
[19]
  selectivity ratio: 64
[21]
  MIC: 1 mg/L (≈ 2.47 µM)
Cryptococcus neoformans [22]
  MIC: 1 mg/L (≈ 2.47 µM)
[23]
  selectivity ratio: 64
[Candida] auris [24]
  MIC: 2 mg/L (≈ 4.93 µM)
Candida parapsilosis
  MIC: 1 mg/L (≈ 2.47 µM)
Cryptococcus neoformans [25]
  MIC: 2 mg/L (≈ 4.93 µM)
Aspergillus fumigatus
  MIC: 4 mg/L (≈ 9.86 µM)
[26]
  selectivity ratio: 64

From ChEMBL document CHEMBL5329183, “Naphthylthiazoles: a class of broad-spectrum antifungals” (RSC Med Chem, 2023)
